Screens: PubChem BioAssay, several laboratories
In the library only some 1.4% were active in any assay of this set; here they are far more common.
TbMetRS inhib: blocks T. brucei methionyl-tRNA synthetase activity; purified T. brucei MetRS, ATP depletion, Kinase-Glo luminescence; inhibition, % at 11.9 µM; 360,000 compounds, 0.4% hits;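 active = inhibition above a per-plate cutoff of the control wells' mean inhibition plus 3 SD, cut at about 5.5% in these data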;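 note: 0% = DMSO wells median and 100% = median of wells with control inhibitor compound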
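Material – parasite MetRS enzyme · Medium – HEPES-MgCl2-KCl buffer plus DTT, spermine, BSA, pyrophosphatase · Reagent – ATP, methionine and E. coli bulk tRNA substrates · Times – 15 min enzyme-compound preincubation, 2 h reaction, 10 min detection, 25 °C · Measured by – luminescence of leftover ATP · Evaluation – percent inhibition relative to median high and low control wells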
IDE cell activ: boosts human insulin-degrading enzyme activity in HEK cells; P14735; FAbeta-B cleavage, fluorescence polarization; 0% vehicle, 100% cell-free pure enzyme wells; activation, % at 5.96 µM; 340,000 compounds, 0.073% hits;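 active = activation above the mean of all tested compounds plus 3 SD, set per screening campaign, cut at about 17% in these data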
IDE inh: inhibitors of human insulin-degrading enzyme in cells | HEK cells, FAbetaB cleavage, fluorescence polarization | inhibition, % at 5.59 µM | P14735 | 320,000 compounds, 0.41% hits;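 active = percent inhibition above the average of all tested compounds plus 3 SD, set per screening campaign, cut at about 16% in these data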;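 note: IDE supplied by intact live HEK cells; FP after avidin binding of uncleaved biotin substrate so inhibition keeps polarization high; 0% = DMSO wells and 100% = 60 µM reference IDE inhibitor Ii1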
Efflux pump inh: antifungal efflux pump inhibition, Nile Red retention | S. cerevisiae Candida pump triplex | 330,000 compounds, 0.44% hits | inhibition, % at 10 µM;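 active = plate passing quality check with inhibition over a set limit, or well fluorescence over plate mean plus 4 SD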;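 note: Nile Red retained in pooled yeast measured as flow cytometry median fluorescence; 0% = buffer negative control and 100% = Enniatin B positive control; higher means more Nile Red kept so more efflux inhibition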
HDAC3 inhib: blocks human histone deacetylase 3. O15379. recombinant HDAC3, fluorogenic peptide/trypsin coupled, fluorescence. inhibition, % at 8.3 µM. 320,000 compounds, 0.15% hits; in the data active = inhibition above about 26%, passing the limit was not always enough; inconclusive = no clear call, values can overlap the other calls
Target sequence (O15379 whole entry, looked up): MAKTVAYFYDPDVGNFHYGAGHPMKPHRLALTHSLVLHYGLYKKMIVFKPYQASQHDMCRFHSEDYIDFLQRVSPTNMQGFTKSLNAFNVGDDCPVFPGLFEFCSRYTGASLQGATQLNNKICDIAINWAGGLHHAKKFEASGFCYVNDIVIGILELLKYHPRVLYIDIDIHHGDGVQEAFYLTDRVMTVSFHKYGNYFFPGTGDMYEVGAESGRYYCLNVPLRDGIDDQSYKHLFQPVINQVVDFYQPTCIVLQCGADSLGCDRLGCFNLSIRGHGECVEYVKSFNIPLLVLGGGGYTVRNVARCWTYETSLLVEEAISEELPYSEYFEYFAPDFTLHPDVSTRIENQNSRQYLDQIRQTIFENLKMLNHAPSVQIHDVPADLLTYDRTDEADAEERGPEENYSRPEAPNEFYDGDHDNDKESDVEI
CR mimetic SO: lowers age-related superoxide in aged yeast cells; AID 2690; superoxide response (% of plate mean), % at 10 µM; 330,000 compounds, 0.18% hits; S. cerevisiae aged cells, superoxide DHE fluorescence; stronger effect = lower value;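 active = superoxide response under a set limit, about three screen SD below normal, cut at about 65% in these data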;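 note: yeast aged for seven days with compound at 30 °C before DHE staining; 100% = average MFI of all compound-treated wells on the plate with controls excluded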
Cmpd fluor yeast: counter-screen for efflux pump inhibitors: compound fluorescence. shares compounds with Efflux pump inh. S. cerevisiae AD/pABC3, flow cytometry. fluorescence ratio to DMSO, % at 10 µM. 1,700 compounds, 4% hits. AID 588517;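 active = fluorescence ratio to DMSO above its plate's cutoff, the plate mean ratio plus 5 SD, cut at about 210% in these data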;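 note: unstained yeast with no Nile Red so the signal is compound autofluorescence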
CaMdr1 efflux inh: inhibitors of Candida albicans Mdr1 efflux pump; shares compounds with Efflux pump inh; S. cerevisiae AD/CaMDR1, Nile Red efflux, flow cytometry; inhibition, % at 10 µM; 1,700 compounds, 1% hits; AID 588518; in the data active = inhibition above about 26%;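 note: 0% = DMSO vehicle and 100% = reference inhibitor; higher means more Nile Red retained so more efflux inhibition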
CaCdr2 efflux inh: inhibitors of Candida albicans Cdr2 efflux pump. shares compounds with Efflux pump inh. AID 588520. 1,700 compounds, 4% hits. S. cerevisiae AD/CaCDR2, Nile Red retention, flow cytometry. Nile Red retention ratio vs DMSO, % at 10 µM; in the data active = Nile Red retention ratio vs DMSO above about 190%;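 note: higher ratio means more blocking of Cdr2 efflux of the dye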
CaCdr1 efflux inh: blocks the Candida albicans Cdr1 efflux pump in yeast | shares compounds with Efflux pump inh | S. cerevisiae AD/CaCDR1, Nile Red efflux, flow cytometry | inhibition, % at 10 µM | 1,700 compounds, 1% hits | AID 588522;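 active = inhibition above the screen-wide mean plus twice its standard deviation, cut at about 32% in these data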
Active calls of the source: *; ? = inconclusive; · = no result shown; + = active, no number.

SMILES	TbMetRS inhib	IDE cell activ	IDE inh	Efflux pump inh	HDAC3 inhib	CR mimetic SO	Cmpd fluor yeast	CaMdr1 efflux inh	CaCdr2 efflux inh	CaCdr1 efflux inh
O=C(O)/C=C/c1cn(-c2ccccc2)nc1-c1cccc([N+](=O)[O-])c1	-0.6	0.9	6.3	-0.1	3.1	100.7	·	·	·	·
COc1cccc(C(=O)NCC(=O)OCC(=O)NC2CCCCC2)c1	-0.2	4.5	-1.5	-0.2	-3.3	95.7	·	·	·	·
CCc1ccc(-c2cc3c(=O)n(CC(=O)NCCN4CCCCC4C)nc(C)n3n2)cc1 (stereo unspecified)	-0.4	-0.9	3.5	1.0*	4.8	93.2	107.9	0.0	103.8	0.1
CCN1/C(=C/c2ccc3cccc(C)c3[n+]2CC)Sc2ccccc21	0.0	-63.1	53.1*	2.4*	3.6	133.8	+	5.5	137.9	1.1
CCCOc1ccc(-c2c(C(=O)N/N=C/c3ccc(OC)cc3)nnn2-c2nonc2N)cc1	0.4	-7.7	11.9	-0.3	-19.0	95.3	·	·	·	·
Cc1cc(C(=O)NC2CC(C)(C)Cc3c2cnn3-c2ccccc2)n(C)n1 (stereo unspecified)	0.0	2.0	0.3	-0.2	-9.6	104.8	·	·	·	·
O=C(NCc1ccc(/C=N\NC(=O)C(=O)Nc2ccccc2Br)o1)C(=O)Nc1ccccc1	-0.5	-4.7	-2.6	0.7*	5.4	97.3	101.7	-0.1	109.4	0.1
CCC1(C(=O)c2ccc(Cl)cc2)C2c3ccccc3OC(=O)C21C(=O)Nc1ccccc1 (stereo unspecified)	-0.6	4.8	-2.2	1.8*	-4.1	102.8	83.7	-0.2	106.0	0.3
Oc1ccc(C(c2nnnn2CCc2ccccc2)N2CCN(c3nc4ccccc4s3)CC2)cc1 (stereo unspecified)	-0.1	-3.8	3.9	-0.1	4.2	89.0	·	·	·	·
CN(c1ccc(OCC(=O)OCC(=O)Nc2ccc([N+](=O)[O-])cc2)cc1)S(=O)(=O)c1cccs1	-0.2	0.5	·	·	·	·	·	·	·	·
O=C(CSc1nncs1)Nc1ccc2c(c1)OCO2	-0.4	2.3	-4.4	-0.1	-0.8	98.6	·	·	·	·
COc1ccccc1Cn1c(=O)c2ccccc2n2c(SCC(=O)N3CCCCC3)nnc12	-0.5	6.6	-0.1	1.6*	2.1	103.0	111.1	-0.1	110.2	0.1
CC(C)(C)[C@H]1C=C(C(=O)NCc2ccccc2)O[C@@H](OCCCCO)C1	0.2	3.1	0.5	0.0	-1.4	96.6	·	·	·	·
CCc1c(C)nc2cc(-c3cc(OC)cc(OC)c3)nn2c1N1CCN(CCN2CCOCC2)CC1	-1.2	3.0	6.0	1.6*	-3.9	105.4	82.2	0.1	89.0	-0.2
Nc1c(C(=O)N/N=C/c2cccnc2)cnn1-c1ccccc1	-0.3	0.3	2.0	-0.1	2.5	115.2	·	·	·	·
CCc1ccccc1NC(=O)CN(C)C(=O)CSc1nc2cc(Cl)ccc2s1	-0.5	-1.8	-1.4	0.2	-8.4	73.3	·	·	·	·
COc1ccc(CNC(=O)/C=C/C(=O)O)cc1OC	-0.6	4.4	-2.9	5.5*	-7.3	89.0	101.4	-0.1	95.6	-0.1
C/C(=N\NC(=O)CCCNc1ccc(C)cc1)c1ccccn1	-0.6	5.0	7.6	-0.2	3.7	92.1	·	·	·	·
O=S1(=O)N[C@H](Cc2ccccc2)COc2cccc(N3CCSCC3)c21	-2.2	·	·	·	·	·	·	·	·	·
CCC(C)(C)NC(=O)C(c1ccccc1F)N(C(=O)c1ccn[nH]1)c1ccccc1 (stereo unspecified)	-0.4	3.3	-10.5	0.4*	4.5	99.7	92.9	0.1	108.1	-0.4
Cc1ccc(S(=O)(=O)NC(=O)C2(C)CCN2C(=O)C2CCCCC2)cc1 (stereo unspecified)	0.7	·	·	·	·	·	·	·	·	·
CCOC(=O)C1=C(C)N=c2s/c(=C\c3ccc(OCC(=O)O)cc3)c(=O)n2C1c1ccccc1 (stereo unspecified)	0.1	4.1	1.4	-0.1	10.2	100.7	·	·	·	·
CC(=O)OCCC(NS(=O)(=O)OCC(Cl)(Cl)Cl)c1ccccc1 (stereo unspecified)	-0.2	6.2	3.4	0.7*	-1.1	99.4	111.1	-0.1	106.0	0.0
Cc1ccc(Nc2nc(C)cs2)cc1	-0.3	5.7	2.0	0.1	0.7	101.4	·	·	·	·
CSc1ccccc1NC(=O)CSc1nnc(Cc2ccccc2)o1	0.6	3.2	6.0	0.0	-8.3	82.8	·	·	·	·
SMILES	TbMetRS inhib	IDE cell activ	IDE inh	Efflux pump inh	HDAC3 inhib	CR mimetic SO	Cmpd fluor yeast	CaMdr1 efflux inh	CaCdr2 efflux inh	CaCdr1 efflux inh
CN(C(=S)NC(=O)C12CC3CC(CC(C3)C1)C2)c1ccc(O)cc1	0.0	-4.2	6.5	-0.3	15.1	102.0	·	·	·	·
COc1ccc(C(C(=O)NC(C)(C)C)N(C(=O)CCC(=O)Nc2cc(C)on2)c2cccc(F)c2)cc1 (stereo unspecified)	-0.1	0.2	0.3	0.4	1.1	94.6	87.6	-0.2	102.2	-0.1
Cc1ccc(SCC(=O)N(Cc2nc(-c3ccccc3)no2)C(C)C)cc1	-1.0	-5.8	6.1	1.5*	4.1	109.8	98.9	0.2	106.3	0.0
Cc1sc(NC(=S)NC(=O)c2cccs2)nc1-c1ccc(C(C)C)cc1	-0.6	-0.4	-0.2	0.9*	5.0	100.0	103.0	-0.3	93.5	-0.1
COc1ccc(/C=N/N2CCN(c3ccccc3)CC2)cc1Br	0.0	-2.5	-3.0	-0.1	-2.8	98.2	·	·	·	·
NC(=O)c1ccc(=O)n(Cc2ccc(F)c(F)c2)c1	0.2	1.2	7.2	0.2	-3.6	102.8	·	·	·	·
O=C(NC(CSSCC(NC(=O)c1ccccc1)C(=O)O)C(=O)O)c1ccccc1 (stereo unspecified)	0.3	-0.7	5.1	-0.2	0.0	80.3	·	·	·	·
COc1ccc(NC(C)=O)cc1S(=O)(=O)NC(C)c1ccc(-n2ccnc2)cc1 (stereo unspecified)	0.0	3.7	0.1	-0.1	-4.8	83.8	·	·	·	·
Cc1ccc(/C(C#N)=C\c2ccc(N3CCOCC3)o2)cc1	0.8	-23.3	0.0	0.0	5.6	95.2	·	·	·	·
CCOC(=O)C1CCN(C(=O)COc2ccc(Br)cc2)CC1	-0.4	5.0	-2.3	0.1	6.5	103.3	·	·	·	·
CN(C)c1ccc(/C=C2/C=C(c3ccc4c(c3)CCCC4)OC2=O)cc1	-0.2	6.5	1.8	0.8*	-0.9	87.7	132.0	0.1	147.5	0.0
